From ChEMBL document CHEMBL1128321, “Piperazinylalkyl heterocycles as potential antipsychotic agents” (J Med Chem, 1995)

Tests used:
[1] = Stability half-life at pH-2; assay type: physicochemical
In short: (§1)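 Half-life measured in solution at pH 2, about 3 × 10⁻³ M compound in citric acid–phosphate buffer at 22 °C.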

[2] = tested on: Rattus norvegicus; experiment: Conditioned avoidance response activity was determined by the ability to block the conditioned avoidance of a foot shock at 15 mg/kg(ip); assay type: functional
In short: (§2)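 Male Fischer 344 rats (300–500 g) trained on a discrete-trial single-lever task, pressing the lever to avoid an impending shock; block of responding read at time of peak effect. Escape loss = percent of animals failing to escape the shock; >20% escape loss with CAR inhibition taken as potential for sedation.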

[3] = tested on: Rattus norvegicus; experiment: Conditioned avoidance response activity was determined by the ability to block the conditioned avoidance of a foot shock at 5 mg/kg(ip); assay type: functional; in short: as §2
[4] = tested on: Rattus norvegicus; experiment: Percentage of animals failing to escape the shock was measured and affords a rough index for nonspecific sedation at 5 mg/kg(ip)(>20% esc loss = potential for sedation); assay type: functional; in short: as §2
[5] = tested on: Rattus norvegicus; experiment: Conditioned avoidance response activity was determined by the ability to block the conditioned avoidance of a foot shock (ip); assay type: functional
In short: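 Male Fischer 344 rats (300–500 g) were trained on a single-lever discrete-trial task in which a lever press avoids an impending shock. Block of avoidance was scored at the time of peak effect. […] The percentage of rats failing to escape the shock (escape loss) was also recorded.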

[6] = molecular target: T1, 5-hydroxytryptamine receptor 1A (Rattus norvegicus, UniProt P19327); experiment: Binding affinity was determined against 5-hydroxytryptamine 1A receptor using […]
T1 sequence (P19327 whole entry): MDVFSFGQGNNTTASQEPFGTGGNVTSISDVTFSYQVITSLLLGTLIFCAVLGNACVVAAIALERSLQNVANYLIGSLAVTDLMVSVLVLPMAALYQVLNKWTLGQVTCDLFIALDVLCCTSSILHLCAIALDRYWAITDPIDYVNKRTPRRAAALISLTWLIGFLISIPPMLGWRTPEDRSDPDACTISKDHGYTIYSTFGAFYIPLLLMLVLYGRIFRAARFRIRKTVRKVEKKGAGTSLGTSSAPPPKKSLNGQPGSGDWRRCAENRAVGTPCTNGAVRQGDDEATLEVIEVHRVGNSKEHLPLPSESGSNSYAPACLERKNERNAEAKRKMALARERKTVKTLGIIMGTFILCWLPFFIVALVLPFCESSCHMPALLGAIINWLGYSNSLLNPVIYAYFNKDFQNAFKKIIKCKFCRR

[7] = Stability half-life at pH-2; stable; assay type: physicochemical; in short: as §1
[8] = tested on: Rattus norvegicus; experiment: Percentage of animals failing to escape shock was measured, affording a rough index for nonspecific sedation at 5 mg/kg(ip)

SMILES	half-life [1] [h]	inhibition in vivo at 15 mg/kg [2] [%]	inhibition in vivo at 5 mg/kg [3] [%]	Esc loss [4] [%]	ED50 [5] [mg/kg]	Ki [6] [nM]	T1/2 [7]	Esc loss [8] [%]
CC(C)Oc1ccccc1N1CCN(Cc2ccc(CN3CCCCC3=O)n2C)CC1 [RWJ-25730]	1.37	98	87	8				
O=C1CC2(CCCC2)CC(=O)N1CCCCN1CCN(c2ncccn2)CC1 [BUSPIRONE]					4.5			
COc1ccccc1N1CCN(Cc2ccc(CN3CCCCCCC3=O)o2)CC1.O=C(O)CCC(=O)O		99				32	Stable	19
CC(C)Oc1ccccc1N1CCN(Cc2ccc(CN3CCCCCCC3=O)o2)CC1.O=C(O)CCC(=O)O		76				29	Stable	1
